# Only some compounds are listed: those with a hit (about 2.9% of all), similar ones and a draw of the others.
# TRPC4 block = inhibitors of mouse TRPC4 channel; B-score at 10 µM; 300,000 compounds, 0.39% hits; Q9QUQ5; HEK293 TRPC4beta/mu-opioid, DAMGO-evoked Fluo4 calcium flux; hits give low values; AID 2247;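 active means B-score over 3 SD under the library average, no early fluorescence shift, positive overall ratio signal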
#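 material = TRPC4beta/mu-opioid receptor HEK293 cell line | probe or stimulus = sequential submaximal and maximal DAMGO stimulation | compound dosing = one concentration per compound | measured by = Fluo4 Ca2+ flux fluorescence | evaluation = integrated fluorescence ratio relative to baseline, converted to per-well B score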
# TRPC6 inh = inhibitors of mouse TRPC6 channel; Q61143; HEK293-TRPC6, membrane potential dye, ACh-evoked depolarization; hits give low values; B-score at 10 µM; 310,000 compounds, 1.1% hits;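 active means B-score under library mean minus 3 SD, initial fluorescence not abnormally high, positive integrated signal ratio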;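 further: B-score derived from integrated fluorescence ratio over the kinetic read; more negative B-score means stronger inhibition of depolarization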
# TRPC6 activator = activators of mouse TRPC6 channel. AID 2550. HEK293-TRPC6 membrane potential dye fluorescence; hits give high values. B-score at 10 µM. 310,000 compounds, 0.13% hits. Q61143;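 active means B-score of the integrated fluorescence ratio above library mean plus 3 SD, and starting fluorescence ratio within library mean plus 5 SD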;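 further: higher score means more depolarization so channel activation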
# Kir21 block = Kir2.1 (mouse) channel inhibition. P35561. HEK293-Kir2.1, FluxOR thallium flux fluorescence; hits give low values. B-score at 10 µM. 310,000 compounds, 0.85% hits;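 active means fluorescence ratio B-score at or below minus 3 SD of library scores, with starting-brightness B-score within 2 SD, cut at about -4.2 in these data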;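 further: channel flux triggered by added potassium and thallium sulfate stimulus; B-score of peak minus minimum fluorescence over baseline after thallium stimulus; more negative B-score means stronger Kir2.1 block with less thallium influx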
# Target sequence (P35561 whole entry, looked up): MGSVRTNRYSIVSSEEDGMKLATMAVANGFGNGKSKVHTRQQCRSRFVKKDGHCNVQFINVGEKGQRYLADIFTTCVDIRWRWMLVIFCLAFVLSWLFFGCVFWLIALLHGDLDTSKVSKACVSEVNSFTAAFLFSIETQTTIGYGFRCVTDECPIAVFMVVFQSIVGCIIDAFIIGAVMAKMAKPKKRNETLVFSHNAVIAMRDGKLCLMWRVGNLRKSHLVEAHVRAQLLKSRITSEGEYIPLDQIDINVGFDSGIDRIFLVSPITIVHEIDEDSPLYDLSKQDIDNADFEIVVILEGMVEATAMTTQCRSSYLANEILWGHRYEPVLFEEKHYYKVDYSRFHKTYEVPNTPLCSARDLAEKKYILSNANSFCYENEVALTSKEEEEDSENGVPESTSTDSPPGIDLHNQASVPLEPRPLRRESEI
# TRPC4 PAM = TRPC4 (mouse) allosteric potentiation | B-score at 10 µM | HEK293 TRPC4beta/mu-opioid, DAMGO EC20, Fluo-4 Ca2+ flux; hits give high values | AID 2227 | 310,000 compounds, 0.42% hits;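 active means B-score of calcium response area above 5 SD of library B-scores, with initial fluorescence ratio within 5 SD of library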
# TRPC4 agonist = activators of mouse TRPC4 channel | Q9QUQ5 | HEK293 TRPC4beta/mu-opioid, Fluo4 calcium fluorescence; hits give high values | B-score at 10 µM | 310,000 compounds, 0.49% hits;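 active means B-score above 5 SD of library B-scores, and initial fluorescence ratio not above library mean plus 5 SD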;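 further: positive B-score marks a calcium rise read as TRPC4 activation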
#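 system = HEK293 cells stably co-expressing mouse TRPC4beta and mu-opioid receptor | schedule = Fluo4 dye loading 45 min at room temperature, 110 s recording | measure = B-scored integrated calcium fluorescence ratio | signal = Fluo4 calcium-sensitive dye fluorescence, kinetic, 1 Hz baseline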
# TRPC4 sel inh 2 = mouse TRPC4 off-target activity of TRPC6 inhibitors, second screen; HEK293 TRPC4/MOR, membrane potential dye fluorescence; channel activated by saturating DAMGO dose; inhibition, % at 10 µM; 920 compounds, 42% hits; shares compounds with TRPC6 inh;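 active means compounds whose fluorescence signal differed from control wells by over 3 SD, either direction, in both duplicate plates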
# TRPC4 spec = selectivity of TRPC6 inhibitors: effect on mouse TRPC4. shares compounds with TRPC6 inh. HEK293 TRPC4/mu-opioid, membrane potential fluorescence. activity change, negative = inhibition, % at 10 µM. 920 compounds, 61% hits;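 active means rise or fall in signal beyond 3 SD of buffer-only wells in both replicate plates, either sign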;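 further: integrated kinetic ratio of fluorescence range over baseline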
# HEK293 MPD ctr 2-1 = parental HEK293 nonspecific activity of TRPC6 inhibitors, second screen; shares compounds with TRPC6 inh; parental HEK293 membrane potential dye fluorescence; maximal acetylcholine challenge after compound addition; signal change vs control, % at 10 µM; 920 compounds, 31% hits;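 active means membrane potential signal moving either way by over 3 SD of the maximum-effect control, in both duplicate plates, meaning non-specific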
# HEK293 MPD ctr-1 = checks TRPC6 inhibitor effects in parental HEK293 cells; shares compounds with TRPC6 inh; parental HEK293 membrane potential dye fluorescence; membrane potential signal change, % at 10 µM; 920 compounds, 60% hits; AID 2780;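 active means membrane potential signal shifting up or down by more than 3 SD of buffer-only wells, on both duplicate plates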
# HEK293 MPD ctr-2 = checks TRPC6 modulator effects in parental HEK293 cells. membrane potential signal change, % at 10 µM. 2,400 compounds, 51% hits. shares compounds with TRPC6 inh. membrane potential dye fluorescence;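 active means membrane potential signal moves up or down beyond 5 SD from buffer-only wells, on both duplicate plates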
# HEK293 MPD ctr 2-2 = second check of TRPC6 modulator effects in parental HEK293 cells | inhibition, % at 10 µM | shares compounds with TRPC6 inh | 2,400 compounds, 14% hits | membrane potential dye fluorescence; after compound, maximal acetylcholine stimulation;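 active means membrane potential signal drops by more than 5 SD from the mean control signal, in both duplicate plates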
# TRPC4 ctr mod = selectivity of TRPC6 modulators against mouse TRPC4; shares compounds with TRPC6 inh; HEK293 TRPC4/mu-opioid, membrane potential fluorescence; percent change from control (negative = decrease, positive = increase), % at 10 µM; 2,400 compounds, 69% hits;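 active means membrane potential signal moved up or down beyond 5 SD of buffer control wells, in both duplicate plates, actives on both sides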
# TRPC4 ctr inh 2 = second selectivity test of TRPC6 modulators against mouse TRPC4. shares compounds with TRPC6 inh. HEK293 TRPC4/mu-opioid, membrane potential dye fluorescence; stimulated with maximal-effect DAMGO. inhibition, % at 10 µM. 2,400 compounds, 55% hits;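 active means drop in membrane potential signal beyond 5 SD of the control wells in both duplicate plates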;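 further: TRPC4 counter screen for TRPC6 hits run under conditions tuned for TRPC6 not TRPC4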
# TRPC6 block conf = confirmation of mouse TRPC6 inhibitors | shares compounds with TRPC6 inh | HEK293-TRPC6, membrane potential dye, ACh-evoked depolarization | inhibition, % at 10 µM | 3,300 compounds, 43% hits;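 active means fluorescence ratio falls more than 5 SD below the full-stimulation control mean, in both duplicate runs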;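 further: integrated fluorescence ratio of peak minus minimum over baseline after agonist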
# TRPC6 act confirm = confirmation of mouse TRPC6 activators. shares compounds with TRPC6 inh. HEK293-TRPC6 membrane potential dye fluorescence, FDSS. activation, % at 10 µM. 2,800 compounds, 11% hits;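 active means ratio signal rise beyond 5 SD above unstimulated control wells' mean, seen in both duplicate runs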
# Numbers stand for hits; 0 = inactive; - = no result shown.
SMILES,TRPC4 block,TRPC6 inh,TRPC6 activator,Kir21 block,TRPC4 PAM,TRPC4 agonist,TRPC6 block conf,others
Cc1ccc(C(=O)N2CCN(S(=O)(=O)c3ccc(C(C)C)cc3)CC2)s1,0,-13,15,0,0,0,0,HEK293 MPD ctr-2=0;HEK293 MPD ctr 2-2=0;TRPC4 ctr mod=0;TRPC4 ctr inh 2=0;TRPC6 act confirm=0
CCCCNCC(O)(c1ccc(Cl)cc1)c1ccc(Cl)cc1,0,-5.02,0,0,0,0,0,HEK293 MPD ctr-2=120.5%;HEK293 MPD ctr 2-2=0;TRPC4 ctr mod=26.5%;TRPC4 ctr inh 2=47.0%
CNC(=O)c1ccc(Nc2nnc(-c3ccc(O)cc3)c3ccccc23)cc1,0,0,0,0,0,0,-,
Cc1cc(C)c2c(N)c3ccccc3nc2n1,0,0,0,0,0,0,-,
O=C(Cn1cccc1C(=O)c1ccccc1)NCCCc1ccccc1,0,0,0,0,0,0,-,
CC1(C)CC(NC(=O)C2CCC(=O)N(C3CC3)C2)CC(C)(C)C1 (stereo unspecified),0,0,0,0,0,0,-,
CC12CNCC(C)(CN(C(c3ccccc3)c3ccccc3)C1)C2,0,-5.6,0,0,0,0,0,HEK293 MPD ctr-2=182%;HEK293 MPD ctr 2-2=0;TRPC4 ctr mod=76%;TRPC4 ctr inh 2=90%
COc1ccc(N2CCN(C(=O)CNC(=O)c3ccco3)CC2)cc1,0,0,0,0,0,0,-,
C=CCn1c(=N)n(CC(=O)c2ccc(Br)s2)c2ccccc21,0,-8,0,0,0,0,65%,TRPC4 sel inh 2=13%;TRPC4 spec=17%;HEK293 MPD ctr 2-1=0;HEK293 MPD ctr-1=0;TRPC6 act confirm=0
CCC(=O)Nc1ccc(N2CCCCC2)cc1,0,0,0,0,0,0,-,
CCCc1cc(NCCCN(C)C)n2c(nc3ccccc32)c1C#N,0,-6.8,0,0,0,0,63%,TRPC4 sel inh 2=62%;TRPC4 spec=-36%;HEK293 MPD ctr 2-1=42%;HEK293 MPD ctr-1=-454%;TRPC6 act confirm=0
CC1=NN(C(=O)c2c(Br)c(C)nn2C)C(O)(C(F)(F)F)C1 (stereo unspecified),0,0,0,0,0,0,-,
O=C(CNC(=O)c1ccco1)N/N=C/c1cccs1,0,0,0,0,0,0,-,
C=CCN(c1nc(C)cc(OC)n1)S(=O)(=O)c1ccc(C)cc1,0,0,0,0,0,0,-,
O=C(NC(Nc1ncc(S(=O)(=O)c2ccc([N+](=O)[O-])cc2)s1)(C(F)(F)F)C(F)(F)F)c1ccc(Cl)cc1,0,-8.16,0,-6.91,0,0,67.6%,TRPC4 sel inh 2=65.0%;TRPC4 spec=9.8%;HEK293 MPD ctr 2-1=0;HEK293 MPD ctr-1=5.0%;TRPC6 act confirm=0
O=S(=O)(c1ccc(S(=O)(=O)N2CCN(C/C=C/c3ccccc3)CC2)cc1)N1CCCC1,0,0,0,0,0,0,-,
Clc1ccc(C[n+]2cc(-c3ccccc3)n3c2CCCCC3)c(Cl)c1,-6,-6,0,0,0,53,54%,HEK293 MPD ctr-2=160%;HEK293 MPD ctr 2-2=0;TRPC4 ctr mod=84%;TRPC4 ctr inh 2=92%
Cc1ccc2nc(C)c3c(c2c1)COC3,0,-6.28,0,0,0,0,43.5%,HEK293 MPD ctr-2=-165.0%;HEK293 MPD ctr 2-2=84.0%;TRPC4 ctr mod=-27.0%;TRPC4 ctr inh 2=47.0%;TRPC6 act confirm=0
O=C(Nc1ccc(S(=O)(=O)Nc2ncccn2)cc1)c1cccc(S(=O)(=O)N2CCCC2)c1,0,0,0,0,0,0,-,
CC1CCN(C(=O)CN2C(=O)C(C)(C)Oc3ccc(C(=O)NC(C)C)cc32)CC1,0,0,0,0,0,0,-,
O=C1CC(N2CCN(C/C=C/c3ccccc3)CC2)C(=O)N1Cc1cccs1 (stereo unspecified),0,0,0,0,0,0,-,
CCN(CC(=O)Nc1c(F)cccc1F)C(=O)c1n[nH]c2ccccc12,0,0,0,0,0,0,-,
COc1ccc(Cl)cc1N/C(N)=N/c1nc(C)cc(C)n1,-7,-5.64,0,0,0,0,0,HEK293 MPD ctr-2=0;HEK293 MPD ctr 2-2=0;TRPC4 ctr mod=-10.0%;TRPC4 ctr inh 2=0;TRPC6 act confirm=0
Cc1nc(SCC(=O)NCCc2ccccc2)nc(C)c1C,0,0,0,0,0,0,-,
Cc1cccn2c(=O)c3cc(C#N)c(=N)n(Cc4ccncc4)c3nc12,0,-5.7,0,0,0,0,0,HEK293 MPD ctr-2=-168%;HEK293 MPD ctr 2-2=0;TRPC4 ctr mod=-30%;TRPC4 ctr inh 2=0;TRPC6 act confirm=0
O=C(Oc1ccc2c(c1)OCC2=O)c1ccccc1,0,-5.8,0,0,0,0,0,HEK293 MPD ctr-2=0;HEK293 MPD ctr 2-2=0;TRPC4 ctr mod=0;TRPC4 ctr inh 2=0
CCOC(=O)C1CCN(C(=O)c2ccc(CNS(=O)(=O)c3ccc(OC)cc3)cc2)CC1,0,0,0,0,0,0,-,
CS(=O)(=O)N(CC(=O)N1CCc2ccccc2C1)c1cccc([N+](=O)[O-])c1,0,0,0,0,0,0,-,
COc1ccc(C(=O)c2coc3ccc(O)c(CN4CCCCC4)c23)cc1,0,-8.82,0,0,0,0,0,TRPC4 sel inh 2=39.5%;TRPC4 spec=0;HEK293 MPD ctr 2-1=0;HEK293 MPD ctr-1=1.5%;TRPC6 act confirm=0

# Screening data as filed in PubChem BioAssay.
